Active and inactive are the calls of the source. The rule behind the calls is not given here.
Columns and labels:
SK-MES-1 = assay: Antiproliferative activity against human SK-MES cells after 3 days by SRB assay; type: functional, cell-based; details: SK-MES-1, 72 h
Method in brief: (§1)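 Cells seeded at 5 × 10^4 cells/mL and exposed to a range of concentrations for 3 days. Fixed with 10% TCA, then SRB stain read. Growth expressed as % of solvent-treated control. IC50 obtained by nonlinear regression of percent survival versus concentration.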

[1] = Antiproliferative activity against human H1299 cells after 3 days by SRB assay; type: functional, cell-based; details: NCI-H1299, 72 h; method in brief: as §1
NCI-H358 = assay: Antiproliferative activity against human NCI-H358 cells after 3 days by SRB assay; type: functional, cell-based; details: NCI-H358, 72 h; method in brief: as §1
T47D = assay: Antiproliferative activity against human T47D cells after 3 days by SRB assay; type: functional, cell-based; details: 72 h; method in brief: as §1
PC-3 = assay: Antiproliferative activity against human PC3 cells after 3 days by SRB assay; type: functional, cell-based; details: PC-3, 72 h; method in brief: as §1
MRC5 = assay: Antiproliferative activity against human MRC5 cells after 3 days by SRB assay; type: cell-based; details: mrc5, 72 h; method in brief: as §1
A549 [2] = assay: Cell cycle arrest in human A549 cells assessed as accumulation at G0/G1 phase at 100 nM after 24 hrs by propidium iodide staining-based flow cytometric analysis (reference value: 49.6 %); type: functional
A549 [3] = assay: Cell cycle arrest in human A549 cells assessed as accumulation at G2/M phase at 100 nM after 24 hrs by propidium iodide staining-based flow cytometric analysis (reference value: 18.9 %); type: functional
A549 [4] = assay: Cell cycle arrest in human A549 cells assessed as accumulation at S phase at 20 nM after 48 hrs by propidium iodide staining-based flow cytometric analysis (reference value: 31.6 %); type: functional
A549 [5] = assay: Cell cycle arrest in human A549 cells assessed as accumulation at G2/M phase at 20 nM after 48 hrs by propidium iodide staining-based flow cytometric analysis (reference value: 18.9 %); type: functional
A549 [6] = assay: Cell cycle arrest in human A549 cells assessed as accumulation at G0/G1 phase at 100 nM after 48 hrs by propidium iodide staining-based flow cytometric analysis (reference value: 49.6 %); type: functional
A549 [7] = assay: Cell cycle arrest in human A549 cells assessed as accumulation at S phase at 100 nM after 48 hrs by propidium iodide staining-based flow cytometric analysis (reference value: 31.6 %); type: functional
A549 [8] = assay: Downregulation of CDK4 expression in human A549 cells at G1 phase at 5 to 100 nM after 24 to 48 hrs by Western blot analysis; type: functional, cell-based
Method in brief: (§2)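 A549 cells treated with a range of concentrations for 24 or 48 h. Lysates run on 6–15% SDS-PAGE and blotted to PVDF, blocked in 5% milk/PBST. Primary antibodies overnight at 4 °C, secondary 2 h at room temperature, ECL detection. Representative of three independent experiments.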

A549 [9] = assay: Downregulation of phosphorylated Rb expression in human A549 cells at G1 phase at 5 to 100 nM after 24 to 48 hrs by Western blot analysis; type: functional, cell-based; method in brief: as §2
[10] = target: Mitogen-activated protein kinase; ERK1/ERK2 (Homo sapiens) (UniProt P27361+P28482); assay: Inhibition of ERK1/2 in human A549 cells at 5 to 40 nM after 24 hrs by Western blot analysis; type: cell-based
Chain of Mitogen-activated protein kinase; ERK1/ERK2 (Homo sapiens) (P27361 whole entry, looked up): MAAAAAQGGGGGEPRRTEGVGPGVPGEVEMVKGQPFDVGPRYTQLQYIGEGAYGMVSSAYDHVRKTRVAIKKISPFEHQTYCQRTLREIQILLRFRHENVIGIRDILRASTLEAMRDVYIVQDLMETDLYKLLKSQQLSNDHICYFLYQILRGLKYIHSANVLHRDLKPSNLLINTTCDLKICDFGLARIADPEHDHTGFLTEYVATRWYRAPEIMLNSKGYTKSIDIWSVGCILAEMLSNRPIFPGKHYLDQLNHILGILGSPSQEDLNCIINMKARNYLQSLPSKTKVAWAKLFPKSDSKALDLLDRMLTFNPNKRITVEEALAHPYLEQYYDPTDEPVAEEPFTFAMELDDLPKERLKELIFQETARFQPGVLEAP
Chain of Mitogen-activated protein kinase; ERK1/ERK2 (Homo sapiens) (P28482 whole entry, looked up): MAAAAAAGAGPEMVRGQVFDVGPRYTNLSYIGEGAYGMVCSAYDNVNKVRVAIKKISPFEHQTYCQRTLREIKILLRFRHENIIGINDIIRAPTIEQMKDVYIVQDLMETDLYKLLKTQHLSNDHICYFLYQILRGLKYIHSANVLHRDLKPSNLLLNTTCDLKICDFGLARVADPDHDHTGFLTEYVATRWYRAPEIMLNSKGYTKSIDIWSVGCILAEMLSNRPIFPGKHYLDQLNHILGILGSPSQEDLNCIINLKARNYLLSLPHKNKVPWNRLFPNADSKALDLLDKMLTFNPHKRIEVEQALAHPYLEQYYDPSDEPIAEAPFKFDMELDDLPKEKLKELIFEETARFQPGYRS
Method in brief: (§3)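 A549 cells (RPMI 1640, 10% FBS, 37 °C, 5% CO2) exposed to the compound at various concentrations for 24 or 48 h. Lysates run on 6–15% SDS-PAGE, transferred to PVDF, probed with primary antibodies overnight at 4 °C, and detected by ECL. Blots shown are representative of three independent experiments.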

[11] = target: 3-phosphoinositide-dependent protein kinase 1 (Homo sapiens) (UniProt O15530); assay: Inhibition of PDK1 phosphorylation in human A549 cells after 24 hrs by Western blot analysis; type: cell-based; method in brief: as §3
Chain of 3-phosphoinositide-dependent protein kinase 1 (Homo sapiens) (O15530 whole entry): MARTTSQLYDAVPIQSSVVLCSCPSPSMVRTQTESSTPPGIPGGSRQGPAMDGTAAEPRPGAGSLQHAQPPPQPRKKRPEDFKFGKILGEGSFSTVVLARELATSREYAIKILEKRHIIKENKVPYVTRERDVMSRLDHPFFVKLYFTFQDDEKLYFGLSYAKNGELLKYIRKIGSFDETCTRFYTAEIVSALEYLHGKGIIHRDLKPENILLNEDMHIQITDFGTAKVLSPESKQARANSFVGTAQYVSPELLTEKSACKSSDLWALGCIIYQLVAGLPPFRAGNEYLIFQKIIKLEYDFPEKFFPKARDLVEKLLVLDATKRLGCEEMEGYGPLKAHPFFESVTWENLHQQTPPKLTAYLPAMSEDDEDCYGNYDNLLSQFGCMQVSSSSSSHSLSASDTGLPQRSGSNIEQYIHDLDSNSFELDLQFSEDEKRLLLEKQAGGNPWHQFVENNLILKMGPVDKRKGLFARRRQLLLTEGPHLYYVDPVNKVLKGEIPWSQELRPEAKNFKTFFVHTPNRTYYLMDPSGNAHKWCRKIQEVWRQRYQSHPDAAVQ

[12] = target: Glycogen synthase kinase-3 beta (Homo sapiens) (UniProt P49841); assay: Inhibition of GSK3-beta in human A549 cells after 24 hrs by Western blot analysis; type: cell-based; method in brief: as §3
[13] = target: Signal transducer and activator of transcription 3 (Homo sapiens) (UniProt P40763); assay: Inhibition of STAT3 phosphorylation in human A549 cells after 24 hrs by Western blot analysis; type: cell-based; method in brief: as §3
Chain of Signal transducer and activator of transcription 3 (Homo sapiens) (P40763 whole entry): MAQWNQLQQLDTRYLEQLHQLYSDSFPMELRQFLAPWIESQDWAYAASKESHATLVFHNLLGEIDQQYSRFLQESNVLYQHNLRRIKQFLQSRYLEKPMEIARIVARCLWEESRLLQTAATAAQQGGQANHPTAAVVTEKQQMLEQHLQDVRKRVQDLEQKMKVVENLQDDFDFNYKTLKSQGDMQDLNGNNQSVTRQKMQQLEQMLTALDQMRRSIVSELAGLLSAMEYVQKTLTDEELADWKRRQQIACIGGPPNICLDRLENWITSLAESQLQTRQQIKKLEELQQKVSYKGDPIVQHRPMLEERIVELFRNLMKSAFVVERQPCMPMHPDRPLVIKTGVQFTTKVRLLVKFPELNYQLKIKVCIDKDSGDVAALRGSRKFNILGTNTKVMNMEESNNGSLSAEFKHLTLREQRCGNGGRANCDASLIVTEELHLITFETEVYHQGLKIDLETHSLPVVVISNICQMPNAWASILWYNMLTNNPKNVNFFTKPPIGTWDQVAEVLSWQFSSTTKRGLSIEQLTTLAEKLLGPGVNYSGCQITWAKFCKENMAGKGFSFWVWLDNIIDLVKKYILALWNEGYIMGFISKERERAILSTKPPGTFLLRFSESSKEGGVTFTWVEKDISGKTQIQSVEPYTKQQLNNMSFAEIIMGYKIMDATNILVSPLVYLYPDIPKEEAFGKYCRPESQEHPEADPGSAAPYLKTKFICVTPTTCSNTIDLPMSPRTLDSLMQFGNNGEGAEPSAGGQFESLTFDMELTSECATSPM

[14] = target: Serine/threonine-protein kinase mTOR (Homo sapiens) (UniProt P42345); assay: Inhibition of MTOR phosphorylation in human A549 cells at 20 nM after 24 to 48 hrs by Western blot analysis; type: cell-based; method in brief: as §3
[15] = target: Epidermal growth factor receptor (Homo sapiens) (UniProt P00533); assay: Inhibition of EGFR-mediated ERK1/2 phosphorylation in EGF-stimulated human A549 cells pretreated at 5 to 100 nM by Western blot analysis; type: cell-based
Chain of Epidermal growth factor receptor (Homo sapiens) (P00533 whole entry): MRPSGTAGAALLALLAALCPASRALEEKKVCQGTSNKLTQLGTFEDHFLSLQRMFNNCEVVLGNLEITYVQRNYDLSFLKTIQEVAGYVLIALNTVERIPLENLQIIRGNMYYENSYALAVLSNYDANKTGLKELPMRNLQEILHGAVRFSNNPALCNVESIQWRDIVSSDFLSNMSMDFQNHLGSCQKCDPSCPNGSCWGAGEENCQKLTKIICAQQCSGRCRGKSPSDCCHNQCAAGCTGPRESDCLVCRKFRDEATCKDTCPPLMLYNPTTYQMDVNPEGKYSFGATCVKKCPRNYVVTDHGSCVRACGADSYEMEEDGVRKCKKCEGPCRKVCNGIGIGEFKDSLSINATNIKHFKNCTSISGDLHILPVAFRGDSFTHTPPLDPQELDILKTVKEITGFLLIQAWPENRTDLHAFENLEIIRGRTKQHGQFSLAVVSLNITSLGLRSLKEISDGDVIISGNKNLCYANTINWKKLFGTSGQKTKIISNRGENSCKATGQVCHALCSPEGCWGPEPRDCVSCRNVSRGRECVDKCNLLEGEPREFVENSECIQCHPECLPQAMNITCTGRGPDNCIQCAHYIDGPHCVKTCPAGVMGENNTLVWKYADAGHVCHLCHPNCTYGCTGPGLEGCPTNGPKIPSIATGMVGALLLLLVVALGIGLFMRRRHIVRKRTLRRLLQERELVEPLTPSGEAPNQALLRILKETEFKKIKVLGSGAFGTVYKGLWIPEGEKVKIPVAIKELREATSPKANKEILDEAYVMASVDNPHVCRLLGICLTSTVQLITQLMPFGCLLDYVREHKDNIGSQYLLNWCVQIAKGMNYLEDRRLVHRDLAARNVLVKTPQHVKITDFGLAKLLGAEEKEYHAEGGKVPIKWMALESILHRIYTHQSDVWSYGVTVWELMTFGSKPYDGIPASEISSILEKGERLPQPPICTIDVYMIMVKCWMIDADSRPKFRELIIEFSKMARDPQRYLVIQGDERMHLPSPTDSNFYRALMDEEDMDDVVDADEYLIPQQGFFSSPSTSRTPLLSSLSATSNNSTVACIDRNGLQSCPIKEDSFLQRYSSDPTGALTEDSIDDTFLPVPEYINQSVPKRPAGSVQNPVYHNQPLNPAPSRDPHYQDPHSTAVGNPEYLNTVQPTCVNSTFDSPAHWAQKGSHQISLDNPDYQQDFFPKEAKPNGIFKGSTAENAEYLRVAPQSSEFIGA

[16] = target: Hepatocyte growth factor receptor (Homo sapiens) (UniProt P08581); assay: Inhibition of c-Met-mediated Akt phosphorylation in HGF-stimulated human A549 cells pretreated at 5 to 100 nM by Western blot analysis; type: cell-based
Chain of Hepatocyte growth factor receptor (Homo sapiens) (P08581 whole entry): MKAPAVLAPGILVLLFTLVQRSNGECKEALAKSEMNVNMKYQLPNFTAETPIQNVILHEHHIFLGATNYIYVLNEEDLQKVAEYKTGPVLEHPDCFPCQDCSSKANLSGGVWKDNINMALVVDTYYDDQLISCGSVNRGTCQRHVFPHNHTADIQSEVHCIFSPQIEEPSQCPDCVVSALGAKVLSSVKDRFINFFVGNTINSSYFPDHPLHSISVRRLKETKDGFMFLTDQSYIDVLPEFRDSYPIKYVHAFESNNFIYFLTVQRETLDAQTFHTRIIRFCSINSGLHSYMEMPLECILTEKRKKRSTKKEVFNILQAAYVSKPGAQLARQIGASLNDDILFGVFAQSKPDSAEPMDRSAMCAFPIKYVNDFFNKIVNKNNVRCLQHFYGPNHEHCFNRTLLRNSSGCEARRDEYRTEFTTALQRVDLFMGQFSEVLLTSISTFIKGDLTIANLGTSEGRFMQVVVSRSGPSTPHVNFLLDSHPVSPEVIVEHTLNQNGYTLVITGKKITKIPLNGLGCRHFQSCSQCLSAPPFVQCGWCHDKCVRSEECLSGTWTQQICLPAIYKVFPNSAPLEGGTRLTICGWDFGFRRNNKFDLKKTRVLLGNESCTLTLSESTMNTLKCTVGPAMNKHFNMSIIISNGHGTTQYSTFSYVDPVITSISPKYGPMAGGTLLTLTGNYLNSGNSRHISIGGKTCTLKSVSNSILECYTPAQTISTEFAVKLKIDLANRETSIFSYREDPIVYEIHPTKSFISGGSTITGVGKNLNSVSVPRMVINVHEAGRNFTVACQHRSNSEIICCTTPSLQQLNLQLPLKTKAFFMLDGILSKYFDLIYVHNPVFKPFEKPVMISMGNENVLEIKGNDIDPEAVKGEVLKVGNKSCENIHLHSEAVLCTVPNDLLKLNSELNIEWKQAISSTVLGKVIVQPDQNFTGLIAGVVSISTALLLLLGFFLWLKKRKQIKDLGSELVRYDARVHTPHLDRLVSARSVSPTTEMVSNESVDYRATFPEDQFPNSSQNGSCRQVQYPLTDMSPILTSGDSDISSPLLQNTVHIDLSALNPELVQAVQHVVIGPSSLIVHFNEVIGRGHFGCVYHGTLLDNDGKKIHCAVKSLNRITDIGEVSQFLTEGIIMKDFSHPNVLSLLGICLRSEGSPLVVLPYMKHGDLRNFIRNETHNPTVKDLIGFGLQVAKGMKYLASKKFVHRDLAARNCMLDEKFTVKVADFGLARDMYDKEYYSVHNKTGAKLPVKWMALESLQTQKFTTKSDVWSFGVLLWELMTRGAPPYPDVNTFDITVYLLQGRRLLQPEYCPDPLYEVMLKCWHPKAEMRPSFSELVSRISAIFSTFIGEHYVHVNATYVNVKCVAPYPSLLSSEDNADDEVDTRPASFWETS
Method in brief: (§4)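 A549 cells pretreated for 2 h with the compound at 5, 20 or 100 nM, then stimulated with HGF (50 ng/mL) for 10 min. c-Met and its downstream signalling proteins read by Western blot (SDS-PAGE, PVDF transfer, ECL detection).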

[17] = target: Hepatocyte growth factor receptor (Homo sapiens) (UniProt P08581); assay: Inhibition of c-Met-mediated ERK1/2 phosphorylation in HGF-stimulated human A549 cells pretreated at 5 to 100 nM by Western blot analysis; type: cell-based; method in brief: as §4
[18] = target: Hepatocyte growth factor receptor (Homo sapiens) (UniProt P08581); assay: Inhibition of c-Met-mediated FKHRL1 phosphorylation in HGF-stimulated human A549 cells pretreated at 5 to 100 nM by Western blot analysis; type: cell-based; method in brief: as §4
[19] = target: Hepatocyte growth factor receptor (Homo sapiens) (UniProt P08581); assay: Inhibition of c-Met-mediated FAK phosphorylation in HGF-stimulated human A549 cells pretreated at 5 to 100 nM by Western blot analysis; type: cell-based; method in brief: as §4
[20] = target: Hepatocyte growth factor receptor (Homo sapiens) (UniProt P08581); assay: Inhibition of c-Met-mediated p70S6K phosphorylation in HGF-stimulated human A549 cells pretreated at 5 to 100 nM by Western blot analysis; type: cell-based; method in brief: as §4
[21] = target: Hepatocyte growth factor receptor (Homo sapiens) (UniProt P08581); assay: Inhibition of c-Met-mediated 4EBP1 phosphorylation in HGF-stimulated human A549 cells pretreated at 5 to 100 nM by Western blot analysis; type: cell-based; method in brief: as §4
A549 [22] = assay: Antitumor activity against human A549 cells xenografted in BALB/c mouse assessed as inhibition of tumor growth at 0.2 mg/kg, po once daily for 14 days measured for 27 days relative to control; type: functional, organism-based; set-up: dose 0.2 mg/kg
Method in brief: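 Female nu/nu nude mice given 3 × 10^6 A549 cells sc into the right flank, in 200 μL medium. At ~100 mm3, randomized into groups of five. Dosed orally once daily for 14 days in 100 μL ethanol–Tween 80–water (1:1:98), vehicle as control. Tumor volume measured by caliper every 2–3 days; body weight monitored.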

Mus musculus = assay: Toxicity in BALB/c mouse xenografted with human A549 cells in assessed as overt signs at 0.5 mg/kg, po once daily for 14 days measured for 27 days relative to control; type: organism-based; set-up: dose 0.5 mg/kg, route oral; details: in vivo, 648 h
Method in brief: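 Female nu/nu mice were injected sc in the right flank with 3 × 10^6 A549 cells. At about 100 mm3 tumour volume, mice were randomised into groups of five. Compound was given orally at 0.2 or 0.5 mg/kg once daily for 14 days in ethanol/Tween 80/H2O (1:1:98). Body weight and overt toxicity were monitored against vehicle controls.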

C=C(C)[C@@]12O[C@@]3(/C=C/C=C/CCCCC)O[C@@H]1[C@@H]1[C@@H]4O[C@]4(CO)[C@@H](O)[C@]4(O)C(=O)C(C)=C[C@H]4[C@@]1(O3)[C@H](C)[C@H]2OC(C)=O [YUANHUADINE]
IC50 (SK-MES-1): < 1 pM
IC50 [1]: 5.6 µM
IC50 (NCI-H358): 9.1 µM
IC50 (T47D): 12.7 µM
IC50 (PC-3): 7.4 µM
growth inhibition (GI) (MRC5): Non-toxic
Activity (A549 [2]): 65.3%
Activity (A549 [3]): 28%
Activity (A549 [4]): 15.6%
Activity (A549 [5]): 22.2%
Activity (A549 [6]): 61.1%
Activity (A549 [7]): 12.6%
Activity (A549 [8]): Active
Activity (A549 [9]): Active
inhibition [10]: Active
inhibition [11]: Dose-dependent effect
inhibition [12]: Dose-dependent effect
inhibition [13]: Dose-dependent effect
inhibition [14]: Active
inhibition [15]: Active
inhibition [16]: Active
inhibition [17]: Active
inhibition [18]: Active
inhibition [19]: Active
inhibition [20]: Active
inhibition [21]: Active
growth inhibition (GI) (A549 [22]): Active
Activity (Mus musculus): Non-toxic

— ChEMBL document CHEMBL1909581, “Growth inhibition of human lung cancer cells via down-regulation of epidermal growth factor receptor signaling by yuanhuadine, a daphnane diterpene from Daphne genkwa” (J Nat Prod, 2011)
